Each structure is given as a SMILES string. Active and inactive are the calls of the source. The rule behind the calls is not given here. Bounds are passed on as bounds.

16 molecules from ChEMBL document CHEMBL2417357, “Synthesis and antiprotozoal activities of benzyl phenyl ether diamidine derivatives” (Eur J Med Chem, 2013) can be followed below.

Series [1] can be described thus: Selectivity index, ratio of IC50 for rat L6 cells to IC50 for amastigotes of Leishmania donovani. It counts as toxicity, cell-based. The note with it: read-out: Ratio IC50. The method, boiled down: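 SI = IC50 in rat L6 myoblasts / IC50 against L. donovani MHOM/SD/62/IS-CL2D axenic amastigotes. The amastigote IC50 is the average of at least two determinations; the L6 IC50 is the average of duplicates.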

The nature of series [2]: Selectivity index, ratio of IC50 for rat L6 cells to IC50 for chloroquine-resistant Plasmodium falciparum K1. The following applies: read-out: Ratio IC50. It is filed as toxicity, cell-based. The method, boiled down:
(§1)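 SI = IC50 in rat L6 myoblasts / IC50 against the parasite (T. b. rhodesiense STIB900 or P. falciparum K1). Each IC50 is the average of duplicate determinations.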

The test system of another series is Plasmodium falciparum. The series is described as follows: Antiplasmodial activity against chloroquine-resistant Plasmodium falciparum K1. It is filed as functional, organism-based. The method, boiled down: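 Chloroquine-resistant K1 strain tested in vitro. IC50 is the average of duplicate determinations.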
A further series deals with L6. The series is described as follows: Cytotoxicity against rat L6 cells after 72 hrs by Alamar blue assay. It counts as cell-based. The following applies: L6, 72 h. The method, boiled down: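 Rat L6 myoblast cells; cytotoxic IC50 taken as the average of duplicate determinations.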
A general note: The colour change of resazurin is a common sign of viable cells or microbes.

In series [3] the test system is Trypanosoma brucei rhodesiense. Briefly: Antitrypanosomal activity against Trypanosoma brucei rhodesiense STIB900 after 72 hrs by Alamar blue assay. It counts as functional, organism-based. The note with it: STIB900, 72 h.
Series [4] has as its system Trypanosoma brucei rhodesiense. The series is described as follows: Antitrypanosomal activity against Trypanosoma brucei rhodesiense STIB900 infected in NMRI mouse assessed as mean survival days at 25 mg/kg, po administered for 4 days. It is filed as functional. The method, boiled down:
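Female NMRI mice, acute infection model with T. b. rhodesiense STIB900. Compound given as a single daily dose for four days, intraperitoneally or orally. Cure means survival to 60 days post-infection without parasitaemia relapse. Mean survival recorded in days.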

The nature of series [5]: Selectivity index, ratio of IC50 for rat L6 cells to IC50 for Trypanosoma brucei rhodesiense STIB900. It counts as toxicity, cell-based. The note with it: read-out: Ratio IC50. The method, boiled down: as §1
For series [6], the system named is Trypanosoma brucei rhodesiense. Briefly: Antitrypanosomal activity against Trypanosoma brucei rhodesiense STIB900 infected in NMRI mouse assessed as cured animal at 25 mg/kg, po administered for 4 days. It counts as functional, organism-based. Also noted: dose 25 mg/kg. The method, boiled down: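 Acute model in female NMRI mice infected with T. b. rhodesiense STIB900. Single daily doses given for four days, intraperitoneally or orally. Mice surviving 60 days post-infection without parasitaemia relapse counted as cured; result reported as cured/infected out of 4 mice per group, with mean survival in days.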

In a further series the test system is Leishmania donovani. The series is described as follows: Antileishmanial activity against amastigotes of Leishmania donovani MHOM/SD/62/IS-CL2D. It counts as functional, organism-based. The method, boiled down:
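Axenic amastigotes of L. donovani MHOM/SD/62/IS-CL2D; IC50 taken as the average of at least two determinations.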

Regarding `COc1cc(/C(N)=N/O)cc(OC)c1OCc1cccc(/C(N)=N/O)c1.Cl.Cl`, the selectivity ratio was less than 1 in series [1], less than 6 in series [2] and less than 1 in series [5]. In addition, the IC50 in the series on Plasmodium falciparum is greater than 11.5 µM; with L6, 70.7 µM; in [3] it was 157 µM; in the series on Leishmania donovani, greater than 100 µM. Besides, in series [4], the MSD amounted to 16.5 days. In [6], the result was inactive.

`CO/N=C(\N)c1cccc(COc2c(Br)cc(/C(N)=N/OC)cc2Br)c1.Cl.Cl`: the selectivity ratio is less than 1 in series [1], 8 in [2] and less than 1 in [5]. Further, the IC50 is 6.79 µM in the series on Plasmodium falciparum, 54.7 µM in the series with L6, 69.7 µM in series [3] and greater than 50 µM in the series with Leishmania donovani. Moreover, the MSD in [4] was greater than 31.5 days. Besides, the result in series [6] was inactive.

On to `CO/N=C(\N)c1ccc(COc2c(OC)cc(/C(N)=N/OC)cc2OC)cc1.Cl.Cl`, for which the selectivity ratio is greater than 2 in series [1] and greater than 1 in series [5]. The half-inhibitory concentration (IC50) with Plasmodium falciparum was greater than 10.6 µM; in the series with L6, greater than 190 µM; in series [3], 129 µM; in the series with Leishmania donovani, 100 µM. In addition, in series [4], the MSD was 11.75 days. The result in series [6] was inactive.

As to `Cl.Cl.N/C(=N\O)c1cccc(COc2c(I)cc(/C(N)=N/O)cc2I)c1`, the selectivity ratio was 2 in series [1], 2.14 in series [2] and 1 in series [5]. Besides, the IC50 was found to be 7.38 µM in the series on Plasmodium falciparum, 15.8 µM with L6, 13.6 µM in series [3] and 6.63 µM in the series with Leishmania donovani. For the same molecule, in [4], the MSD was found to be 5.75 days. Moreover, the result in series [6] was inactive.

With `CO/N=C(\N)c1cccc(COc2ccc(/C(N)=N/OC)cc2Br)c1.Cl.Cl`, the selectivity ratio in series [1] is 17; in series [2], less than 10; in series [5] it was 1. Moreover, the half-inhibitory concentration (IC50) in the series with Plasmodium falciparum was greater than 9.96 µM; in the series with L6, 99.4 µM; in [3], 79.1 µM; with Leishmania donovani it was 5.66 µM. For the same molecule, in series [4], the MSD was greater than 60 days. For the same molecule, in series [6], the outcome was Active.

`CO/N=C(\N)c1cccc(COc2c(I)cc(/C(N)=N/OC)cc2I)c1.Cl.Cl`: the selectivity ratio in [1] was less than 1; in [2], less than 4; in series [5], 1. Also, the IC50 with Plasmodium falciparum is greater than 7.1 µM; in the series with L6, 27.5 µM; in [3], 26.3 µM; with Leishmania donovani it was 44.2 µM. In [4], the MSD is 19.75 days. In addition, the outcome in series [6] was inactive.

`CO/N=C(\N)c1cccc(COc2ccc(/C(N)=N/OC)cc2Cl)c1.Cl.Cl.Cl`: the selectivity ratio in [1] was less than 1; in [2] it was less than 9; in [5], 3. The IC50 with Plasmodium falciparum is greater than 10.2 µM; in the series with L6 it was 89.6 µM; in [3], 26.1 µM; with Leishmania donovani it was greater than 100 µM. Further, in series [4], the MSD was determined as 29.25 days. Moreover, in series [6], the outcome was inactive.

For `Cl.Cl.N/C(=N\O)c1ccc(COc2ccc(/C(N)=N/O)cc2I)cc1`, the results for the selectivity ratio in [1], in series [2] and in series [5] were less than 1, 3 and less than 1, respectively. The 50% inhibitory concentration (IC50) with Plasmodium falciparum was 5.29 µM; with L6, 18.1 µM; in series [3], 25.8 µM; in the series with Leishmania donovani, greater than 100 µM. Besides, the MSD in series [4] came to 29.75 days. The result in series [6] was inactive.

As for `Cl.Cl.N/C(=N\O)c1ccc(COc2ccc(/C(N)=N/O)cc2Br)cc1`, the selectivity ratio in [1], in series [2] and in [5] was less than 1 in each case. Moreover, the IC50 was greater than 11.1 µM in the series on Plasmodium falciparum, 6.6 µM in the series with L6, 24 µM in series [3] and greater than 100 µM in the series with Leishmania donovani. For the same molecule, the MSD in series [4] came out at 28.75 days. The outcome in series [6] was inactive.

`CO/N=C(\N)c1cccc(COc2ccc(/C(N)=N/OC)cc2I)c1.Cl.Cl`: the selectivity ratio was less than 1 in series [1], 13 in series [2] and 2 in series [5]. Also, the half-maximal inhibitory concentration (IC50) was 6.3 µM in the series with Plasmodium falciparum, 81 µM with L6, 34.7 µM in series [3] and greater than 100 µM in the series on Leishmania donovani. Also, in series [4], the MSD stood at 22.25 days. Further, the result in series [6] was inactive.

As to `CO/N=C(\N)c1cccc(COc2c(Cl)cc(/C(N)=N/OC)cc2Cl)c1.Cl.Cl.Cl.Cl`, the values for the selectivity ratio in series [1], in [2] and in [5] were less than 2, 18 and 2, respectively. Further, the half-inhibitory concentration (IC50) in the series with Plasmodium falciparum is 5.91 µM; with L6, 108 µM; in series [3] it was 60.1 µM; with Leishmania donovani it was greater than 50 µM. For the same molecule, the MSD in [4] was determined as 21.75 days. In [6], the outcome was inactive.

`Cl.Cl.N/C(=N\O)c1cccc(COc2ccc(/C(N)=N/O)cc2Br)c1`: the selectivity ratio in series [1], in [2] and in series [5] was less than 1 in each case. Further, the IC50 in the series on Plasmodium falciparum is 5.8 µM; in the series on L6, 4.39 µM; in series [3], 14.7 µM; in the series on Leishmania donovani, greater than 100 µM. Besides, the MSD in series [4] is 12.75 days. The outcome in [6] was inactive.

Take `CO/N=C(\N)c1cccc(COc2c(OC)cc(/C(N)=N/OC)cc2OC)c1.Cl.Cl`: the selectivity ratio in [1] is less than 2; in series [5] it was greater than 1. For the same molecule, the concentration for half-maximal inhibition (IC50) in the series with Plasmodium falciparum is greater than 10.4 µM; in the series on L6, greater than 188 µM; in series [3] it was 109 µM; in the series with Leishmania donovani it was greater than 100 µM. In addition, in series [4], the MSD came to 15 days. Also, the outcome in [6] was inactive.

For `COc1cc(/C(N)=N/O)cc(I)c1OCc1cccc(/C(N)=N/O)c1.Cl.Cl`, the results for the selectivity ratio in series [1], in [2] and in series [5] were less than 1, less than 3 and less than 1, respectively. Further, the IC50 in the series with Plasmodium falciparum is greater than 9.45 µM; with L6, 32.1 µM; in series [3], 38.7 µM; in the series with Leishmania donovani, greater than 94.5 µM. Further, in [4], the MSD is 20.5 days. The result in series [6] was inactive.

As for `Cl.Cl.N/C(=N\O)c1cccc(COc2ccc(/C(N)=N/O)cc2I)c1`, the selectivity ratio in series [1], in series [2] and in series [5] was less than 1 each time. In addition, the IC50 was 7.31 µM in the series on Plasmodium falciparum, 4.73 µM with L6, 50.2 µM in series [3] and greater than 50 µM with Leishmania donovani. In addition, the MSD in [4] is 20 days. Also, in [6], the result was inactive.

Turning to `COc1cc(/C(N)=N/O)cc(OC)c1OCc1ccc(/C(N)=N/O)cc1.Cl.Cl`, the selectivity ratio in series [1] is 1.67; in series [2], 5.11; in series [5], less than 1. Moreover, the IC50 with Plasmodium falciparum was 11.1 µM; in the series with L6, 56.8 µM; in series [3], 161 µM; with Leishmania donovani, 34.1 µM. In addition, the MSD in series [4] was found to be 14.5 days. In addition, in series [6], the outcome was inactive.

The IC50 is the midpoint of a concentration-inhibition curve. High values mean lower potency, low ones higher potency.
